Measurements as given in ChEMBL document CHEMBL1143009, “D- and L-2',3'-didehydro-2',3'-dideoxy-3'-fluoro-carbocyclic nucleosides: synthesis, anti-HIV activity and mechanism of resistance” (J Med Chem, 2007).

What was measured:
[1] = system: Human immunodeficiency virus 1; assay: Antiviral activity against HIV1 LAV1 in human PBM cells by RT assay; format: functional, organism-based; conditions: for EC50 / EC90: Human immunodeficiency virus 1, LAV1, PBMC
In short: (§1)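 Human PBM cells were infected with HIV-1. The strain was LAI by default, or xxBRU where indicated. Antiviral activity was reported as EC50 and EC90.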

PBMC = assay: Cytotoxicity against human PBMC; format: cell-based
Vero = assay: Cytotoxicity against African green monkey Vero cells; format: cell-based; conditions: chlorocebus sabaeus
[2] = system: Human immunodeficiency virus 1; assay: Antiviral activity against HIV1 xxBRU in human PBM cells by RT assay; format: functional, organism-based; in short: as §1
[3] = system: Human immunodeficiency virus 1; assay: Antiviral activity against lamivudine-resistant HIV1 M184V mutant in human PBMC cells by RT assay; format: functional, organism-based
In short: (§2)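 Human PBM cells infected with lamivudine-resistant HIV-1 M184V and, in parallel, wild-type HIV-1 (xxBRU where footnoted, otherwise LAI). EC50 was determined for each virus, and the mutant EC50 was divided by the wild-type EC50. Carbovir served as positive control.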

[4] = system: Human immunodeficiency virus 1; assay: Ratio of EC50 for lamivudine-resistant HIV1 M184V mutant to EC50 for HIV1 […]; format: functional; in short: as §2
[5] = Human immunodeficiency virus 1, xxBRU, PBMC
[6] = Human immunodeficiency virus 1, PBMC

Compound	EC50 [1]	EC90 [1]	Activity (PBMC)	Activity (Vero)	ED90 [2]	EC50 [2, 5]	EC50 [3, 6]	EC90 [3, 6]	Ratio [4]	ED90 [1]	EC90 [2, 5]	ED90 [3]
Nc1ncnc2c1ncn2[C@H]1C=C(F)[C@H](CO)C1	14.8 µM	40.6 µM	> 100 µM	> 100 µM								
Nc1nc2c(ncn2[C@H]2C=C[C@@H](CO)C2)c(=O)[nH]1 [CARBOVIR]					0.27 µM	0.087 µM	0.2 µM	1.1 µM	2.3			
Nc1nc2c(ncn2[C@@H]2C[C@@H](CO)C(F)(F)C2)c(=O)[nH]1	> 100 µM		> 100 µM	> 100 µM						>100 µM		
OC[C@H]1C[C@H](n2cnc3c(O)ncnc32)C=C1F	> 100 µM		> 100 µM	> 100 µM						>100 µM		
Nc1ncnc2c1ncn2[C@@H]1C=C(F)[C@@H](CO)C1	10.3 µM	33.5 µM	> 100 µM	> 100 µM								
Cc1cn([C@@H]2C=C(F)[C@@H](CO)C2)c(=O)[nH]c1=O	6.4 µM	> 100 µM	> 100 µM	> 100 µM								
Cc1cn([C@H]2C=C(F)[C@H](CO)C2)c(=O)[nH]c1=O	68.8 µM	> 100 µM	> 100 µM	> 100 µM								
Nc1ncnc2c1ncn2[C@@H]1C[C@@H](CO)C(F)(F)C1	> 100 µM		95.1 µM	> 100 µM						>100 µM		
Nc1ccn([C@H]2C=C(F)[C@H](CO)C2)c(=O)n1	> 100 µM		> 100 µM	> 100 µM						>100 µM		
Nc1nc2c(ncn2[C@@H]2C=C(F)[C@@H](CO)C2)c(=O)[nH]1	20.7 µM	> 100 µM	> 100 µM	> 100 µM								
Nc1ccn([C@@H]2C[C@@H](CO)C(F)(F)C2)c(=O)n1	> 100 µM		> 100 µM	> 100 µM						>100 µM		
Nc1nc2c(ncn2[C@H]2C=C(F)[C@H](CO)C2)c(=O)[nH]1	0.41 µM	2.8 µM	21.1 µM	> 100 µM		0.098 µM	3.8 µM		38.8		0.58 µM	14.9 µM
Nc1ccn([C@@H]2C=C(F)[C@@H](CO)C2)c(=O)n1	7.1 µM	72 µM	> 100 µM	> 100 µM								
OC[C@@H]1C[C@@H](n2cnc3c(O)ncnc32)C=C1F	> 100 µM		> 100 µM	> 100 µM						>100 µM		
OC[C@@H]1C[C@@H](n2cnc3c(O)ncnc32)CC1(F)F	> 100 µM		> 100 µM	> 100 µM						>100 µM		
Cc1cn([C@@H]2C[C@@H](CO)C(F)(F)C2)c(=O)[nH]c1=O	> 100 µM		> 100 µM	> 100 µM						>100 µM		
